Measured values published in publication PMC9201701 (RSC Advances, 2022).
“Also recorded” adds a separate entry of the source.

Experiments:
[1] = system: HepG2 cell line; conditions: read-out: Cytotoxicity IC50, HepG2 cell line; cited from earlier work
[2] = system: MCF-7; test: MTT cytotoxicity assay, MCF-7; type: cell-based, human; conditions: for Cytotoxicity IC50, MCF-7: 72 hours, MTT assay; for IC50: Homo sapiens, MCF7, 72 h, read-out: Cytotoxicity IC50, MCF-7
[3] = system: HCT-116; test: MTT cytotoxicity assay, HCT-116; type: cell-based, human; conditions: for Cytotoxicity IC50, HCT-116: 72 hours, MTT assay; for IC50: Homo sapiens, HCT-116, 72 h, read-out: Cytotoxicity IC50, HCT-116
[4] = system: vero cells; test: MTT cytotoxicity assay, vero cells; type: cell-based, African Green Monkey; conditions: for Cytotoxicity IC50, Vero cell: 72 hours, MTT assay
[5] = system: HT-29; test: MTT cytotoxicity assay, HT-29; type: cell-based, human; conditions: for Cytotoxicity IC50, HT-29: 72 hours, MTT assay; for IC50: Homo sapiens, HT-29, 72 h, read-out: Cytotoxicity IC50, HT-29
[6] = system: HCT-116, HT-29, MCF-7 and vero cell lines; test: MTT cytotoxicity assay, stated over all four cell lines; type: cell-based; conditions: for Cytotoxicity against all tested cell lines, in words: HCT-116, HT-29, MCF-7 and vero cells; for IC50: read-out: IC50 range over all cell lines
Method in brief: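 Cells grown in RPMI 1640 with 10% FBS, penicillin and streptomycin at 37 °C, 5% CO2. Solvent controls got 1:1 DMSO/EtOH. After exposure, medium replaced with fresh medium containing MTT (0.5 mg mL−1 in PBS) for 2 h. […] Viability % = sample/control (A550−A655) × 100. Four replicates.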

[7] = MTT cytotoxicity assay, vero cells; type: cell-based, African Green Monkey; conditions: African green monkey, Vero cells (normal kidney cells)
[8] = system: HeLa cells; conditions: read-out: Cytotoxicity IC50, HeLa cells; ref 9 (Posri et al., 2021); cited from earlier work
[9] = system: MRC-5; conditions: read-out: Cytotoxicity IC50, MRC-5; cited from earlier work
[10] = system: HeLa; conditions: read-out: Cytotoxicity IC50, HeLa; cited from earlier work
[11] = system: KB; conditions: read-out: Cytotoxicity IC50, KB; cited from earlier work
[12] = system: Pythium insidiosum; conditions: compared with amphotericin-B standard; cited from earlier work

| Molecule | Cytotoxicity IC50, HT-29 [5] | IC50 [2] | IC50 [3] | IC50 at 72 h [7] | IC50 [5] | IC50 [6] | further results |
| --- | --- | --- | --- | --- | --- | --- | --- |
| C=C(C)[C@H]1Cc2c(ccc3c2O[C@@H]2COc4cc(OC)c(OC)cc4[C@]2(O)C3=O)O1 [(−)-12α-hydroxyrotenone] | – | – | – | – | – | – | IC50 [1]: 18 ± 1.51 µM |
| COc1cc(O)c2c(c1)OCC(c1cc(OC)c(OC)cc1OC)C2=NN (stereo not drawn) [Compound 14, 5-Hydroxy-7,2′,4′,5′-tetramethoxyisoflavanone hydrazone] | Inactive | – | – | – | – | – | Cytotoxicity IC50, MCF-7 [2]: Inactive; Cytotoxicity IC50, HCT-116 [3]: Inactive; Cytotoxicity IC50, Vero cell [4]: Inactive; Cytotoxicity against all tested cell lines, in words [6]: inactive |
| COc1cc(OC)c2c(=O)c(-c3cc(OC)c(OC)cc3OC)coc2c1 [Compound 6, 5,7,2′,4′,5′-Pentamethoxyisoflavone] | – | 98.5 ± 15.4 µM | 178 ± 2.23 µM | > 269 µM | 154 ± 12.1 µM | – | Cytotoxicity against all tested cell lines, in words [6]: weak activity |
| COc1cc(-c2coc3cc(OC(C)=O)cc(O)c3c2=O)c(OC)cc1OC(C)=O [Compound 3, 7,4′-Diacetoxy-5-hydroxy-2′,5′-dimethoxyisoflavone] | Inactive | – | – | 112 ± 12.3 µM | – | – | Cytotoxicity IC50, MCF-7 [2]: Inactive; Cytotoxicity IC50, HCT-116 [3]: Inactive |
| CC(C)=CCC/C(C)=C/Cc1c(O)ccc2c1OC[C@H]1c3cc4c(cc3O[C@@H]21)OCO4 [R,R-Velucarpin A] | – | – | – | – | – | – | IC50 [8]: 10.9 ± 0.42 µM |
| COc1cc(O)c2c(c1)OCC(c1cc(OC)c(OC)cc1OC)C2=O (stereo not drawn) [Compound 9, 5-Hydroxy-7,2′,4′,5′-tetramethoxyisoflavanone] | – | 31 ± 1.89 µM | 37.1 ± 1.28 µM | 33.5 ± 1.25 µM | 19.2 ± 1.86 µM | 19 to 37 µM | – |
| COc1cc(OC)c2c(c1)OCC(c1cc(OC)c(OC)cc1OC)C2=O (stereo not drawn) [Compound 10, 5,7,2′,4′,5′-Pentamethoxyisoflavanone] | Inactive | 73.8 ± 0.77 µM | 30.3 ± 1.15 µM | 116 ± 20.2 µM | – | – | Cytotoxicity against normal cells (vero cell line), in words ([4]; vero cell line): weak cytotoxicity; also recorded: weak activity |
| 7,4′-Dibutoxy-5-hydroxy-2′,5′-dimethoxyisoflavone [Compound 4] | Inactive | – | – | – | – | – | Cytotoxicity IC50, MCF-7 [2]: Inactive; Cytotoxicity IC50, HCT-116 [3]: Inactive; Cytotoxicity IC50, Vero cell [4]: Inactive |
| 5-Hydroxy-7,4′-dimesyl-2′,5′-dimethoxyisoflavone [Compound 2] | Inactive | – | – | – | – | – | Cytotoxicity IC50, MCF-7 [2]: Inactive; Cytotoxicity IC50, HCT-116 [3]: Inactive; Cytotoxicity IC50, Vero cell [4]: Inactive |
| COc1cc(C2COc3cc(O)cc(O)c3C2=O)c(OC)cc1O (stereo not drawn) [Compound 8, 5,7,4′-Trihydroxy-2′,5′-dimethoxyisoflavanone] | – | 148 ± 1.96 µM | 92.7 ± 1.84 µM | 93.6 ± 10.2 µM | 69.9 ± 6.47 µM | 69 to 147 µM | – |
| COc1cc(OC)c2c(c1)OCC(c1cc(OC)c(OC)cc1OC)C2 (stereo not drawn) [Compound 11, 5,7,2′,4′,5′-Pentamethoxyisoflavan] | – | 21.1 ± 2.61 µM | 28.9 ± 3.19 µM | 31.1 ± 4.99 µM | 29.38 ± 0.08 µM | 19 to 37 µM | – |
| COc1cc(-c2coc3cc(O)cc(O)c3c2=O)c(OC)cc1O [Compound 1, Olibergin A] | – | 72.1 ± 1.12 µM | 79.2 ± 4.78 µM | 88.8 ± 4.33 µM | 32.2 ± 1.73 µM | – | IC50 [9]: 25 µM; IC50 [10]: 59.8 µM; IC50 [11]: 48.1 µM; Cytotoxicity against all tested cell lines, in words [6]: weak activity |
| COc1cc(O)c2c(c1)OCC(c1cc(OC)c(OC)cc1OC)C2=NO (stereo not drawn) [Compound 15, 5-Hydroxy-7,2′,4′,5′-tetramethoxyisoflavanone oxime] | – | 28.9 ± 3.94 µM | 26.4 ± 0.05 µM | 29.8 ± 4.85 µM | 38.6 ± 2.77 µM | 26 to 38 µM | – |
| COc1ccc(C2COc3cc(O)ccc3C2)c(O)c1 (single isomer, unassigned; (-)) [(−)-vestitol] | – | – | – | – | – | – | Antifungal activity against Pythium insidiosum [12]: strongest antifungal activity |
| COc1cc(O)c2c(=O)c(-c3cc(OC)c(OC)cc3OC)coc2c1 [Compound 5, 5-Hydroxy-7,2′,4′,5′-tetramethoxyisoflavone] | – | 12.5 ± 0.7 µM | 19 ± 0.7 µM | 13.5 ± 0.84 µM | 10.8 ± 1.65 µM | 10 to 19 µM | – |
